High-throughput results (PubChem BioAssay)
PRMT1 FP inh: blocks human protein arginine methyltransferase 1. actives 1.3% (n = 370,000). Q99873. inhibition, % at 2.79 µM. AID 652257. recombinant PRMT1, activity-based probe fluorescence polarization;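 active = inhibition above about 21% made by adding two undisclosed values, limit read from the data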
Target sequence (Q99873 whole entry, looked up): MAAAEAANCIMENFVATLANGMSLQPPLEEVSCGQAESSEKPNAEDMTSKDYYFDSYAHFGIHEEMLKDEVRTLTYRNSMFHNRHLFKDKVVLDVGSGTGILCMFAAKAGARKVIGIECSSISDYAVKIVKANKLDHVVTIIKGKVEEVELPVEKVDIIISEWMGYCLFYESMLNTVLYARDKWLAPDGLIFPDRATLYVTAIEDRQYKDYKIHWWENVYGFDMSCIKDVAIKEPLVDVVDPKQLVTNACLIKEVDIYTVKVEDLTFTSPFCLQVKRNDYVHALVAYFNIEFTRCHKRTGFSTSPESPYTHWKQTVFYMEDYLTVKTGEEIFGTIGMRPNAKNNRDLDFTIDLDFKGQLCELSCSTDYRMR
PAD4 FP inh: blocks human protein arginine deiminase 4. recombinant PAD4, RCA probe fluorescence polarization. actives 0.41% (n = 330,000). inhibition, % at 6.36 µM;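 active = percent inhibition above a cutoff equal to the mean of all tested compounds plus 3 SD, cut at about 15% in these data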;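 note: 0% = PAD4 with RCA probe and DMSO and 100% = probe without PAD4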
SIAE primary: blocks human sialic acid acetylesterase; Q9HAT2; AID 1053197; inhibition, % at 9.66 µM; SIAE FP-Rh probe binding, fluorescence polarization; actives 0.69% (n = 370,000);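 active = inhibition above a cutoff: mean of compounds within the control limits plus 3 SD of those, cut at about 17% in these data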;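 note: 0% = plate median of compound wells and 100% = probe without SIAE protein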
TCR-CD3 inh: human TCR-CD3 binding inhibition. TAMRA-labeled TCR probe fluorescence, biochemical. inhibition, % at 9.4 µM. actives 0.37% (n = 360,000). AID 651800; in the data active = inhibition above about 19%;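 note: recombinant mutant TCR 2C K166C tagged with TAMRA read by polarization; 0% = receptor in buffer alone and 100% = receptor with positive control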
HTRA1 inh: inhibitors of human serine peptidase HTRA1. recombinant HTRA1, FP-rhodamine activity-based probe, fluorescence polarization. inhibition, % at 5.96 µM. actives 0.5% (n = 340,000). AID 504803; in the data active = inhibition above about 36%;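 note: 0% = enzyme with DMSO and 100% = wells lacking enzyme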
mABHD4 FP: inhibits mouse alpha/beta hydrolase domain 4; inhibition, % at 8.92 µM; Q8VD66; purified mABHD4, FP-Rh probe fluorescence polarization; AID 720543; actives 0.54% (n = 370,000);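 active = inhibition exceeding the mean over every tested compound plus 3 SD, cut at about 30% in these data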;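 note: 0% = plate median of compound wells and 100% = S159A mutant with DMSO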
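Material: mouse ABHD4 enzyme, wild type; Benchmarks: S159A mutant high control, sample median low control; Buffer or medium: HEPES pH 7.0, NaCl, Pluronic buffer; Signal: fluorescence polarization; Read-out: percent inhibition of probe binding, normalized to plate controls; Timing: pre-incubation 45 min, probe exposure 60 min, at 25 °C; Dosing: 8.92 µM, single dose.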
PRMT1 confirm: PRMT1 (human) inhibition, FP confirmation; recombinant His-PRMT1, activity-based probe fluorescence polarization; shares compounds with PRMT1 FP inh; inhibition, % at 2.79 µM; actives 42% (n = 3,300);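 active = mean inhibition across replicates above the hit cutoff derived for the earlier primary screen, cut at about 22% in these data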
* = called active by the depositor; / = no result shown. Shown are actives, neighbours in structure and some others; about 2.9% of the full set was active somewhere.

SMILES	PRMT1 FP inh	PAD4 FP inh	SIAE primary	TCR-CD3 inh	HTRA1 inh	mABHD4 FP	PRMT1 confirm
O=CN(/C=C1\Sc2ccccc2C1=O)Cc1ccccc1	56*	2	-19	-2	-3	-14	9
CN(Cc1cn(CC2CCCCC2)nn1)S(=O)(=O)c1ccccc1Br	2	/	-1	/	/	6	/
CCOC(=O)c1ccc(NC(=O)CSCCC(=O)O)cc1	3	-2	-6	-2	1	1	/
CCOc1ccc(N2C(=O)CC(N)C2=O)cc1 (centres undefined)	76*	-2	0	2	6	-5	51*
O=C(COC(=O)c1cc[n+]([O-])cc1)Nc1ccc(SC(F)F)cc1	28*	-23	-9	2	-1	-4	19
C=C[C@]1(C)C=C2CC[C@H]3[C@@](C)(CCC[C@@]3(C)C(=O)O)[C@@H]2CC1	/	3	/	/	-16	/	/
Cc1cc(NC(=O)CSCC(=O)OCC(=O)c2cccc(Br)c2)no1	27*	-4	-11	3	-49	-15	2
CCN(CC)S(=O)(=O)c1cccc(-c2n[nH]c(=S)n2/N=C/c2ccc(Br)cc2)c1	46*	5	-5	7	-29	-3	33*
CC1(OC(=O)C2CCCC2)C(=O)C=C2C=C(c3ccsc3)N(CC3CC3)C=C2C1=O (centres undefined)	6	11	6	12	18	11	/
Cc1ccc(/C=N/n2c(-c3cccs3)n[nH]c2=S)cc1	25*	4	-1	1	3	4	13
COc1ccc(CN2C(=O)Cc3c2nc(N)c2c(N)nc(N4CCOCC4)c(C#N)c32)cc1	25*	-6	1	6	5	12	13
CC(=C\C=O)/C(C)=C/CC[C@@H]1O[C@@H]2C[C@@H]3O[C@](C)(C[C@H]4C[C@H](O)[C@@H]5O[C@@H]6C[C@H](O)[C@@H](C)O[C@@]6(C)CC[C@H]5O4)[C@@H](O)CC[C@@]3(C)O[C@H]2[C@@H](O)[C@@H]1C	5	/	-1	/	/	-4	/
COC(=O)C1CN(Cc2ccc(OC)cc2)CCS(=O)(=O)N1Cc1cn(CCOC(C)=O)nn1 (centres undefined)	2	/	5	/	/	7	/
O=C(NCc1ccco1)c1cccnc1-c1nc2ccccc2s1	42*	9	10	3	2	7	46*
Cc1nnc(N2C(=O)C(O)=C(C(=O)c3ccco3)C2c2ccc(F)cc2)s1 (centres undefined)	40*	1	1	7	8	4	2
O=C(CN1C(=O)C2(OCCCO2)c2ccccc21)NCc1ccccc1Cl	-1	/	-1	/	/	-2	/
CCOc1cc(C2C(C#N)=C(N)OC3=C2C(=O)CC(C)(C)C3)cc([N+](=O)[O-])c1O (centres undefined)	-4	1	5	-5	3	3	/
CCOc1cc(N2CCOCC2)c(OCC)cc1NC(=O)CN1C(=O)NC2(CCCCC2C)C1=O (centres undefined)	3	/	14	-7	6	8	/
CCOC(=O)CC(=O)CSc1ncnc2c1nnn2-c1ccc(OC)cc1	62*	-2	1	4	5	6	79*
NC(=S)NN=C1c2cc(S(=O)(=O)N3CCOCC3)ccc2-c2ccc(S(=O)(=O)N3CCOCC3)cc21	30*	-1	-3	-6	-3	-1	7
CCN(C(=O)COC(=O)/C=C/c1ccco1)c1c(N)n(Cc2ccccc2)c(=O)[nH]c1=O	30*	2	-3	2	-1	-4	-4
O=C1CC(Sc2ncccn2)C(=O)N1c1ccccc1C(F)(F)F (centres undefined)	51*	2	-4	-10	9	-6	6
Nc1ncnc2c1ncn2[C@@H]1O[C@H](C(=O)N[C@@H](CCc2ccccc2)C(=O)N2CCN(C(=O)N3CCCCC3)CC2)[C@@H](O)[C@H]1O	0	/	2	2	/	3	/
Cc1ccc(-c2c3c([nH]c(=S)c2C#N)CCCC3)o1	50*	6	4	-3	14	6	31*
C#CCN1CC(N(C)CCOC(=O)c2occ3ccccc23)CS1(=O)=O (centres undefined)	-4	/	0	/	/	0	/
Cc1ccc(S(=O)(=O)N2CCCC2C(c2ccccc2O)c2cn(C)c3ccccc23)cc1 (centres undefined)	2	/	-7	/	/	-2	/
O=C1CC(SC(=S)C2CCCC2=O)C(=O)N1 (centres undefined)	64*	/	-2	2	7	25	82*
CSC1=NS(=O)(=O)c2c(C)nn(C)c2S1	100*	-1	4	-6	5	11	76*
COC(=O)[C@H](Cc1ccccc1)N1CC(N2CCCC2)CS1(=O)=O (some centres undefined)	2	/	3	1	/	-1	/
